Statin myotox sup – suppressors of simvastatin-induced myotoxicity in C2C12 myotubes; 0.78% of 330,000 active; ATP luminescence, 48 h; scaled: DMSO 0, geranylgeraniol control 100; rescue of ATP level, % at 7.49 µM; AID 602340;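 active means mean ATP rescue above about 67%, or every replicate alone reaching that limit, limit read from the data, passing the limit was not always enough; inconclusive means no clear call, values can overlap the other calls; inactive means mean under the limit and some replicate under it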;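 further: myotubes were challenged with 10 µM simvastatin during compound exposure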
DENV2 CPE rescue – inhibitors of DENV2 cytopathic effect. DENV2-infected cells, cytopathic effect rescue, plate reader. CPE inhibition, % at 9.99 µM. 1.7% of 350,000 active; in the data active means CPE inhibition above about 20%, passing the limit was not always enough; inconclusive means no clear call, values can overlap the other calls; tested in BHK-21 cells;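 further: 0% = median of neutral control wells and 100% = median of positive control wells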
E-selectin induc – E-selectin induction on HUVECs; HUVEC E-selectin immunofluorescence imaging; normalized: neutral wells 0, TNF-alpha wells 100; activation, % at 7.58 µM; 0.37% of 260,000 active;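 active means mean E-selectin-positive cell signal at least 10% of the positive control, reached in at least 60% of replicates, without over 20% cell loss; inconclusive means no rule given, readout overlaps actives, possibly toxicity-flagged; inactive means the rest, including those meeting only one limit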
Target sequence (P16581 whole entry, looked up): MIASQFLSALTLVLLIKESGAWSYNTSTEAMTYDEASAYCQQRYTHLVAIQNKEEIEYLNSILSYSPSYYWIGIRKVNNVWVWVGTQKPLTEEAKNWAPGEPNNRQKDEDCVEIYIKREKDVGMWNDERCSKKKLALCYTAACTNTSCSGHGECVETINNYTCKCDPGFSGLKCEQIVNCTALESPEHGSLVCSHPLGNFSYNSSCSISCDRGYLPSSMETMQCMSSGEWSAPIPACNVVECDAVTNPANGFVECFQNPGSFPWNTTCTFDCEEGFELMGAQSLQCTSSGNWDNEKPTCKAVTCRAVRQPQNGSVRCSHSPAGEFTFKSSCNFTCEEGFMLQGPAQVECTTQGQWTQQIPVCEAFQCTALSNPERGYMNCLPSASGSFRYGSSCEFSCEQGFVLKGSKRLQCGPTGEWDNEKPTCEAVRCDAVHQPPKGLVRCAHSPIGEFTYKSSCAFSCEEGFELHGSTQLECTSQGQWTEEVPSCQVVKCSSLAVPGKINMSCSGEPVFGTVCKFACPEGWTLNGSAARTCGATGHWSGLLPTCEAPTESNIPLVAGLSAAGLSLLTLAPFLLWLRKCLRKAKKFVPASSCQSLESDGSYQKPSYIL
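Assay system: HUVEC primary endothelial cells. Input: 3,000 HUVEC seeded per well. Doses: one compound dose added by pin transfer. Read-out basis: % PE-positive cells. Benchmarks: TNF-alpha high, DMSO low. Detection: immunofluorescence imaging. Buffer or medium: EGM-2, gelatin.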
Numbers without * were called inactive. Sampled rows, rich in hits. Any-hit rate of the full collection: about 2.2%.

Screening CCc1ccc(OCC(=O)NNC(=O)c2cc3ccccc3o2)cc1 returned Statin myotox sup 81.0*, DENV2 CPE rescue 0.0 and E-selectin induc -2.1.
For C[C@@H]1CCCCO[C@@H](CN(C)CC2CC2)[C@@H](C)CN([C@H](C)CO)C(=O)c2cc(NS(=O)(=O)c3ccc(Cl)cc3)ccc2O1 the results were DENV2 CPE rescue 47.9* and E-selectin induc 0.0.
For Oc1ccc(Cl)cc1CNCc1ccc(Cl)cc1 the results were Statin myotox sup 4.6, DENV2 CPE rescue -1.0 and E-selectin induc 0.0.
`O=C(c1ccccc1)N1C[C@H]2[C@@H](c3ccccc31)[C@@H](CO)N2C(=O)c1ccccn1` gave Statin myotox sup 8.8, DENV2 CPE rescue 1.8 and E-selectin induc 0.0.
CCC(=O)N(C)C[C@@H]1Oc2cc(C#Cc3ccccn3)ccc2S(=O)(=O)N([C@@H](C)CO)C[C@H]1C was read as Statin myotox sup -7.2, DENV2 CPE rescue 4.5 and E-selectin induc -0.1.
For Cn1ccc2c(N3CCCC3)cc3c(c21)C1CCC3O1 (centres undefined) the results were Statin myotox sup -8.5, DENV2 CPE rescue -9.3 and E-selectin induc 0.5.
C[C@H](CO)N1C[C@H](C)[C@@H](CN(C)C(=O)NC2CCCCC2)Oc2c(NC(=O)C3CC3)cccc2C1=O was read as Statin myotox sup -24.9, DENV2 CPE rescue -1.5 and E-selectin induc 0.1.
For CCCNC(=O)N1[C@H](CO)[C@@H](c2ccccc2)[C@H]1CNC(=O)c1ccc(F)cc1 the results were Statin myotox sup 8.1, DENV2 CPE rescue 36.3 and E-selectin induc -0.2.
`COc1ccc(NC(=O)N(C)C[C@@H]2Oc3ccc(NS(=O)(=O)c4c(C)noc4C)cc3C(=O)N([C@@H](C)CO)C[C@H]2C)cc1` gave Statin myotox sup 19.7, DENV2 CPE rescue 7.0 and E-selectin induc 7.1.
`Cc1noc(C)c1S(=O)(=O)Nc1ccc2c(c1)C(=O)N([C@H](C)CO)C[C@H](C)[C@@H](CN(C)Cc1ccc(Cl)c(Cl)c1)OCCCC[C@H](C)O2` gave DENV2 CPE rescue 1.1 and E-selectin induc -0.2.
Screening O=C(C1CCOCC1)N1CC(=O)N2[C@H](C1)[C@@H](c1ccc(C#CC3CCCC3)cc1)[C@@H]2CO returned DENV2 CPE rescue 6.8 and E-selectin induc -0.6.
CC(C)(OC(=O)c1ccc(C#N)cc1)c1cc2ccccc2c(=O)o1 was read as Statin myotox sup -8.6, DENV2 CPE rescue 36.7* and E-selectin induc -0.1.
Screening O=[N+]([O-])c1ccc(O)c(/C=N/n2c(CO)nc3ccccc32)c1 returned Statin myotox sup -10.0 and DENV2 CPE rescue 6.9.
Screening O=C(Nc1ccccc1F)N1CC(=O)N2[C@@H](CO)[C@H](c3ccc(C#CC4CC4)cc3)[C@@H]2C1 returned DENV2 CPE rescue 3.1 and E-selectin induc -0.2.
Screening COC(=O)[C@@]1(Cc2ccc(F)cc2)[C@H]2c3cc(C(=O)N(C)C)n(Cc4ccc(C)o4)c3C[C@H]2CN1C(=O)c1ccccc1 returned DENV2 CPE rescue 1.7 and E-selectin induc 86.2*.
Screening CC(C)NC(=O)N(C)C[C@H]1OCCCC[C@@H](C)Oc2ccc(NS(C)(=O)=O)cc2C(=O)N([C@@H](C)CO)C[C@@H]1C returned DENV2 CPE rescue -4.0 and E-selectin induc 0.1.
COc1ccc2c3c(n(C)c2c1)[C@H](CO)N(CC1CC1)CC31CCN(Cc2nccs2)CC1 was read as DENV2 CPE rescue 45.2* and E-selectin induc -0.3.
For COc1cccc(CNC(=O)CSc2nnc3c(n2)[nH]c2ccc(F)cc23)c1 the results were Statin myotox sup -38.5, DENV2 CPE rescue -6.1 and E-selectin induc -0.2.
For CC(C)[C@H](NC(=O)NCCc1ccccc1)C(=O)O the results were Statin myotox sup 92.0*.
`C[C@@H]1CN([C@H](C)CO)C(=O)c2cc(NC(=O)Nc3ccc4c(c3)OCO4)ccc2O[C@@H]1CN(C)Cc1ccc(Cl)c(Cl)c1` gave Statin myotox sup -23.8, DENV2 CPE rescue -4.0 and E-selectin induc -0.9.
Screening C[C@H](CO)N1C[C@H](C)[C@H](CN(C)S(C)(=O)=O)Oc2ccc(NS(=O)(=O)c3ccc(F)cc3)cc2C1=O returned E-selectin induc -2.9.
Screening O=C(CSc1ccccn1)N/N=C/c1cccc([N+](=O)[O-])c1 returned Statin myotox sup 7.8 and DENV2 CPE rescue 46.4*.
CC(C)C#Cc1cnc2c(c1)C(=O)N([C@H](C)CO)C[C@@H](C)[C@H](CN(C)Cc1cccc(F)c1)O2 was read as Statin myotox sup 45.9, DENV2 CPE rescue -6.3 and E-selectin induc -0.1.
CCCS(=O)(=O)NCc1cn2cccc(C)c2n1 was read as Statin myotox sup 4.2 and DENV2 CPE rescue -0.1.
`Cc1cc(C)cc(OCC(=O)NNC(=O)c2cc3ccccc3o2)c1` gave Statin myotox sup 2.7 and DENV2 CPE rescue 1.6.
C[C@@H]1CN([C@@H](C)CO)C(=O)c2cc(NC(=O)Nc3ccc4c(c3)OCO4)ccc2O[C@@H](C)CCCCO[C@H]1CN(C)C(=O)Nc1cccc2ccccc12 was read as Statin myotox sup 8.2, DENV2 CPE rescue -6.0 and E-selectin induc -0.2.
Screening CO[C@H]1CN(C)C(=O)c2ccc(NC(=O)CC(F)(F)F)cc2OC[C@@H](C)N(S(=O)(=O)c2cn(C)cn2)C[C@@H]1C returned Statin myotox sup -9.7, DENV2 CPE rescue -0.5 and E-selectin induc 0.0.
Cc1ccc(-c2nc3ncccn3c2N)cc1 was read as DENV2 CPE rescue 6.7 and E-selectin induc -5.1.
`CC(=O)CC(=O)N1C(=O)N(C)[C@@]2(C)Oc3ccccc3[C@@H]1[C@H]2COC(=O)c1ccc([N+](=O)[O-])cc1` gave DENV2 CPE rescue 3.8.
For C[C@H](CO)N1C[C@H](C)[C@H](CN(C)Cc2ccccn2)Oc2ncc(C#CCN(C)C)cc2C1=O the results were Statin myotox sup 0.2, DENV2 CPE rescue -10.9 and E-selectin induc -0.2.
For CC(C)(C)OC(=O)N1CCNc2ccccc2C1 the results were Statin myotox sup 95.6*.
CC1=C(C(=O)NCc2ccccc2)C(c2cccs2)NC(=S)N1 (centres undefined) was read as Statin myotox sup 98.1* and DENV2 CPE rescue 0.3.
Screening O=C1CCN(Cc2ccc(Br)cc2)CCN1CCO returned Statin myotox sup 8.3, DENV2 CPE rescue 29.2* and E-selectin induc -0.2.
CCCC#Cc1ccc([C@H]2[C@H]3CN(CC4CC4)CCCCN3[C@H]2CO)cc1 was read as DENV2 CPE rescue -9.2 and E-selectin induc -0.3.
`COc1ccc(NC(=O)CN(C)C(=O)CC2CCCC2)cc1` gave Statin myotox sup 12.0, DENV2 CPE rescue 20.2* and E-selectin induc 0.1.
CCCC(=O)Nc1ccc2c(c1)C(=O)N(C)[C@H]1CC[C@H](CC(=O)NCCOC)O[C@H]1CO2 was read as Statin myotox sup 6.6, DENV2 CPE rescue -4.8 and E-selectin induc 0.0.
For CC(=O)Nc1cc(-c2cccc(NS(C)(=O)=O)c2)cn2c(-c3cccc(C(C)=O)c3)cnc12 the results were Statin myotox sup -6.2, DENV2 CPE rescue 32.9* and E-selectin induc 0.2.
`C[C@H](CO)N1C[C@H](C)[C@H](CN(C)S(=O)(=O)c2ccc(F)cc2)OCCCC[C@H](C)Oc2ccc(NC(=O)CCC(F)(F)F)cc2C1=O` gave DENV2 CPE rescue 2.4.
Screening C[C@@H]1CCCCO[C@H](CN(C)C(=O)Nc2ccc(C(F)(F)F)cc2)[C@H](C)CN([C@@H](C)CO)C(=O)c2cc(NS(=O)(=O)c3ccccc3)ccc2O1 returned DENV2 CPE rescue 39.8* and E-selectin induc 0.0.
Screening COCC(=O)Nc1ccc2c(c1)C(=O)N(C)[C@@H]1CC[C@H](CC(=O)NCc3cccc(F)c3)O[C@@H]1CO2 returned Statin myotox sup -4.1, DENV2 CPE rescue 1.9 and E-selectin induc -0.1.
